Results collected from several papers.
Compare with care: the assays were run in different laboratories.
Target: Serine/threonine-protein kinase Nek7 (NEK7, Homo sapiens, UniProt Q8TDX7)

Structure (SMILES) | effect on | technique | tested at | remaining binding
C[C@@H](c1ccc(-n2cnc3c(N)ncnc32)cc1)N1CCc2nn(C)c(Cc3ccccc3)c2C1=O | binding | competition with immobilised ligand | 0.1 µM | 94%
CN(C)c1nccc(-c2cnn3ncccc23)n1 | binding |  | 1 µM | 92%
COc1ccc2c(c1)O[C@@H](c1ccc(OC)c(OC)c1)C[C@H]2NC(=O)C1(c2ccc3c(c2)OC(F)(F)O3)CC1 | cell-free assay | competition with immobilised ligand | 1 µM | 100%
Cc1cnn2ncc(-c3ccnc(N(C)C)n3)c2c1 | binding |  | 1 µM | 100%
O=C(NCCCC1CCCCC1)c1ccc(CNC(=O)c2cnn(-c3ccccc3)c2C(F)(F)F)cc1 | cell-free assay | competition with immobilised ligand | 0.1 µM | 97%
c1cncc(-c2cccc(Nc3nccc(NC4CCCCC4)n3)c2)c1 | binding | competition with immobilised ligand | 10 µM | 79%
CCN1CCN(Cc2ccc(C(=O)Nc3ccc(C)c(Oc4ccc5c(c4)CC(=O)N5)c3)cc2C(F)(F)F)CC1 | binding | competition with immobilised ligand | 1 µM | 100%
c1cnn2ncc(-c3ccnc(N4CCC45COC5)n3)c2c1 | binding |  | 1 µM | 86%
Cc1cnc(Nc2ccc(C(=O)N3CCC(N4CCCC4)CC3)cc2)nc1-c1cc2ccccc2s1 | binding | competition with immobilised ligand | 1 µM | 0.7%
O=C(N1CCS(=O)(=O)CC1)N1C[C@H](c2ccc(OC(F)(F)F)cc2)C[C@H](c2nc(C3CC3)no2)C1 | cell-free assay | competition with immobilised ligand | 1 µM | 100%
O=C(NCCCN1CCOCC1)c1ccc(Nc2ncc(Cl)c(-c3ccc(Cl)s3)n2)cc1 | binding | competition with immobilised ligand | 1 µM | 1.2%
Cc1nc(C2CCN(C(=O)c3ccc(OC(F)(F)F)cc3N)CC2)c2ncc(N3CCN(C)CC3)cc2n1 | cell-free assay | competition with immobilised ligand | 1 µM | 100%
N[C@H]1CCN(c2nccc(-c3cnn4ncccc34)n2)C1 | binding |  | 1 µM | 100%
COc1cnc(Nc2cccc(S(N)(=O)=O)c2)nc1N1CCN(c2ccccc2)C(=O)C1 | binding | competition with immobilised ligand | 1 µM | 91%
O=C(NCC1CCOCC1)c1n[nH]cc1NC(=O)c1c(F)cccc1F | binding | competition with immobilised ligand | 1 µM | 93%
C[C@@H]1CCN(c2nccc(-c3cnn4ncccc34)n2)C1 | binding |  | 1 µM | 89%
CS(=O)(=O)N1CCCC(NC(=O)[C@H](CCC2CCCCC2)NC(=O)c2ccc(CNc3ncnc4c3nnn4-c3ccccc3)cc2)C1 (stereo partly drawn) | cell-free assay | competition with immobilised ligand | 0.1 µM | 88%
C=CC(=O)N1CCC(C(=O)NCC(=O)N2CCN(c3nc(-c4cnc(N)nc4C(F)F)nc(N4CCOCC4)n3)CC2)CC1 | binding | competition with immobilised ligand | 1 µM | 100%
CC1CCCN1c1nccc(-c2cnn3ncccc23)n1 (stereo not drawn) | binding |  | 1 µM | 100%
CC(=O)C1=C(C)N(c2cccc(C(F)(F)F)c2)C(=O)N[C@@H]1c1ccc(C#N)nc1 | cell-free assay | competition with immobilised ligand | 1 µM | 100%
FC(F)(F)Oc1cccc(-c2cnc3ccc(-c4ccncc4)nn23)c1 | cell-free assay | competition with immobilised ligand | 5 µM | 91%
O=C(Nc1cnc(Oc2ccc(F)cc2)nc1)N1CCc2ncccc2[C@@H]1c1ccc(F)cc1 | cell-free assay | competition with immobilised ligand | 1 µM | 84%
CN(CCCC(F)(F)F)c1nccc(-c2cnn3ncccc23)n1 | binding |  | 1 µM | 100%
O=C(NCCCN1CCOCC1)c1ccc(Nc2nccc(-c3cc4ccccc4s3)n2)cc1 | binding | competition with immobilised ligand | 1 µM | 52%
